Source: PubChem
PAFAH1B2 FP inh – PAFAH1B2 (human) inhibition. P68402. recombinant PAFAH1B2, FP-rhodamine activity probe, fluorescence polarization. inhibition, % at 3.39 µM. 340,000 tested, 1.2% active. AID 492953;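 active = inhibition above the mean of all tested compounds plus 3 SD, cut at about 24% in these data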;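 note: 0% = enzyme with DMSO and 100% = wells lacking PAFAH1B2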
PAFAH2 FP inh – PAFAH2 (human) inhibition | AID 492956 | recombinant PAFAH2, FP-rhodamine activity probe, fluorescence polarization | Q99487 | 340,000 tested, 0.99% active | inhibition, % at 3.39 µM;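 active = inhibition above the mean over all tested compounds plus 3 SD, cut at about 30% in these data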;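 note: inhibitors block probe labeling of enzyme so polarization drops; 0% = enzyme with DMSO and 100% = wells lacking PAFAH2 protein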
RBBP9 inhibitor – inhibitors of human serine hydrolase RBBP9 | O75884 | recombinant RBBP9, FP-Rh probe fluorescence polarization | inhibition, % at 7.94 µM | 220,000 tested, 0.2% active | AID 1515;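 active = inhibition above the campaign mean of all tested compounds plus 3 SD, cut at about 14% in these data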;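 note: plate controls were DMSO wells with RBBP9 for no effect and wells lacking RBBP9 protein for full effect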
Target sequence (O75884 whole entry, looked up): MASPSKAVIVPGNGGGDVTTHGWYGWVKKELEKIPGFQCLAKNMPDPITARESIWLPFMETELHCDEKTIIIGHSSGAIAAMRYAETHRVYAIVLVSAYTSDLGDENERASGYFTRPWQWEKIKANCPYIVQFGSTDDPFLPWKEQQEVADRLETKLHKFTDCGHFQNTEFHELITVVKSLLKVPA
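Controls: DMSO-treated enzyme wells and wells lacking RBBP9 | Material: RBBP9 protein | Technique: Fluorescence polarization | Replication: Single well per compound, no replicates | Buffer or medium: Tris-NaCl-Pluronic buffer, pH 8.0 | Timing: 30 min compound preincubation, 45 min probe labeling, 25 °C | Read-out basis: Percent inhibition from mP, scaled between DMSO and no-protein wells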
PAFAH1B3 inh – PAFAH1B3 (human) inhibition | AID 492972 | 340,000 tested, 0.28% active | recombinant PAFAH1B3, FP-rhodamine probe, fluorescence polarization | inhibition, % at 3.39 µM | Q15102;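 active = inhibition above the screen-wide average of all tested compounds plus 3 SD, cut at about 25% in these data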;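 note: 0% = enzyme with DMSO only and 100% = wells lacking PAFAH1B3 protein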
pPAFAH FP inh – pPAFAH (human) enzyme inhibition; 330,000 tested, 1.5% active; recombinant pPAFAH, FP-rhodamine probe fluorescence polarization; Q13093; AID 463082; inhibition, % at 3.39 µM;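 active = inhibition above the mean inhibition across the screen plus 3 SD, cut at about 25% in these data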;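 note: inhibitors block binding of the rhodamine activity-based probe so polarization drops; 0% = enzyme with DMSO and 100% = wells lacking pPAFAH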
Target sequence (Q13093 whole entry, looked up): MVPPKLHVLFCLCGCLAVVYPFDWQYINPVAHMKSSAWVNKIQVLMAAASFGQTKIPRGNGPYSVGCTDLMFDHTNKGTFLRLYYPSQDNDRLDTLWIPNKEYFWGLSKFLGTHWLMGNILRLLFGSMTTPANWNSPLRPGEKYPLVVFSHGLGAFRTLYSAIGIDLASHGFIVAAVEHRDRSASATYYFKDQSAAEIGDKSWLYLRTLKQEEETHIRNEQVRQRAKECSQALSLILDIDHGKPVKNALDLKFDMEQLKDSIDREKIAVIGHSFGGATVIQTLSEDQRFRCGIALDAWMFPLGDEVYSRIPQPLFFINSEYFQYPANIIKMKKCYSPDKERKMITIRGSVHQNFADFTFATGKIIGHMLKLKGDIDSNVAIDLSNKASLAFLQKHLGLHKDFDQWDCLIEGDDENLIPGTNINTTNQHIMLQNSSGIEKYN
* marks the source's active call; other numbers are inactive results; x = no result shown. Compounds with a hit are over-represented: about 2.7% of the library has one in this group of screens.

SMILES	PAFAH1B2 FP inh	PAFAH2 FP inh	RBBP9 inhibitor	PAFAH1B3 inh	pPAFAH FP inh
O=C1CCCc2c1oc1c2CCCC1	4	2	x	10	x
O=c1ccc2cc3c([nH]c4ccc(Br)cc43)oc-2c1O	42*	52*	10	45*	79*
O=C(CNc1cccc([N+](=O)[O-])c1)N1CCN(S(=O)(=O)c2ccc(Cl)cc2)CC1	24*	6	x	5	x
Cc1ccc(S(=O)(=O)N2[C@@H](c3ccc(Cl)cc3)C(C(=O)O)=CC[C@H]2c2ccc(Cl)c(Cl)c2)cc1	90*	7	x	-2	10
O=C(Oc1ccc(N(C(=O)c2ccncc2)S(=O)(=O)c2ccc(F)cc2)cc1)c1ccncc1	4	7	7	-2	6
O=C1OC(C(=O)Nc2ccccc2)Cc2ccccc21 (stereo unspecified)	2	49*	-6	6	25*
CC1(C)CC(=O)c2sc(NS(=O)(=O)c3ccc(Br)cc3)nc2C1	27*	9	-3	6	-23
NC(=O)c1ccsc1NC(=O)COC(=O)/C=C/c1ccccc1	6	9	x	4	6
CC(C(=O)Nc1ccccc1-c1ccccc1)N1CCN(S(=O)(=O)c2ccccc2)CC1 (stereo unspecified)	31*	-3	7	11	0
Cc1cc(C)n(-c2ccc(NC(=O)C3CCCCN3Cc3cccc4c3OCO4)cc2)n1 (stereo unspecified)	3	-4	x	7	x
Cc1cccc(C(C)C)c1NC(=O)c1ccc(OCC2CCCO2)cc1 (stereo unspecified)	5	2	x	0	0
COc1ccc(NC(=O)CN(C)C(=O)c2cccc(S(=O)(=O)Nc3ccc(OC)cc3)c2)cc1	-1	5	x	1	32*
CCOC(=O)C1(Cc2cccc(F)c2)CCN(C(=O)c2cnccn2)CC1	5	4	-2	-1	-3
CN(C)C(CNC(=O)c1ccc(NC(=O)CC#N)cc1)c1ccccc1 (stereo unspecified)	1	-11	-12	2	2
CC(C)(C)c1ccc(C2=CC(c3ccccc3)n3ncnc3N2)cc1 (stereo unspecified)	58*	13	x	9	26*
O=C(Nc1ccc2cn[nH]c2c1)c1c(Cl)cccc1Cl	5	-6	-2	1	4
Cc1cc(C)c(C#N)c(SCCS(=O)(=O)c2ccc(Cl)cc2)n1	29*	1	0	-4	3
CNC(=O)COC(=O)c1cc(-c2ccco2)nc2ccccc12	1	12	4	7	25*
O=S1(=O)CCOC[C@H](c2ccccc2)N1Cc1cccc(Cl)c1	29*	4	x	-1	6
CCC1CCc2sc(C(=O)NC3CCN(Cc4ccccc4)CC3)cc2C1 (stereo unspecified)	-2	5	x	3	12
Cc1oc2cc(O)cc(C)c2c(=O)c1-c1cnn(-c2ccccc2)c1	2	7	3	6	-1
CCN(CC(=O)Nc1ccccc1C(F)(F)F)C(=O)CCSc1ccc(F)cc1	12	-2	x	7	-4
O=Nc1c(O)[nH]c2ccc(Cl)c(Cl)c12	28*	31*	x	43*	x
O=C(N1CCC(n2nc(-c3ccccc3)oc2=O)CC1)C1(c2ccc(Cl)cc2)CC1	0	6	x	7	18
COc1ccc(CN(C(C)=O)c2ccccc2C(=O)O)cc1	-1	0	-5	8	-2
SMILES	PAFAH1B2 FP inh	PAFAH2 FP inh	RBBP9 inhibitor	PAFAH1B3 inh	pPAFAH FP inh
O=C(CSc1ccc(F)cc1)NCCSc1ccccc1	28*	4	-5	12	6
CCc1nnc(NC(=O)CC23CC4CC(CC(Br)(C4)C2)C3)s1	27*	2	x	10	9
CCOC(=O)C1CCN(C(=O)c2cc3cc4ccc(OC)cc4nc3o2)CC1	1	2	x	3	3
CSc1ccc(/C=C/C(=O)OCC(=O)NC(C)C)cc1	x	x	-2	x	5
COc1ccc(-n2ncc3c2CC(C)(C)CC3NC(=O)CCn2cncn2)cc1 (stereo unspecified)	2	-4	x	5	x
Cc1nc2cc3ccccc3cc2c(=O)[nH]1	0	0	4	7	27*
Cc1ccc([N+](=O)[O-])cc1NC(=O)Cc1ccc(F)cc1	1	0	-9	5	3
COc1ccc(CNC(=O)COC(=O)CCC2CCCCC2)cc1	3	10	-7	6	31*
CS(=O)(=O)ON=C1CCN(S(=O)(=O)c2ccccc2)CC1	6	0	-7	9	-1
O=C(CSCc1ccccc1)NNC(=S)Nc1cccc(Cl)c1Cl	17	29	-1	10	32*
O=C1c2cccc3c([N+](=O)[O-])ccc(c23)C(=O)N1c1ccc(Cl)cn1	12	8	-7	34*	7
OCCN1CCN(CC/C=C2/c3ccccc3Sc3ccc(C(F)(F)F)cc32)CC1	-7	-6	x	4	13
O=C(O)c1ccccc1N=Cc1c(O)n(-c2nccs2)c(=O)c2ccccc12	7	17	6	2	0
C/C(=N\NC(=O)C1CCCC1)c1ccc(Cl)cc1Cl	0	3	x	-4	x
N#Cc1cc2c(nc1SCC(N)=O)CCCCC2	2	-4	-4	6	4
O=C(COC(=O)Cc1ccc(Br)cc1)NC1CCCCC1	10	5	0	5	30*
CCOC(=O)/C(=N\Nc1cc(Cl)ccc1Cl)N1CCOCC1	4	3	2	-4	-5
Cn1c(CCNC(=O)c2ccco2)nc2cc(NS(=O)(=O)c3ccc(Cl)cc3)ccc21	25*	5	2	9	3
CC(C)(C)c1[nH]nc2c1C(C1C=CCCC1)C(C#N)=C(N)O2 (stereo unspecified)	27*	7	-2	-3	-3
Cc1ccc(C)c(NC(=S)NCCSc2ccc(Cl)cc2)c1	37*	-5	-8	1	3
O=C(N/C(=C\c1ccc(Cl)cc1)C(=O)N1CCCCC1)c1ccco1	12	1	x	7	3
CSc1ccccc1NC(=O)c1ccccn1	4	-4	-1	11	-4
Nc1nnc(CSCc2ccc(Cl)cc2)s1	28*	7	-5	-7	1
Cc1ccc(S(=O)(=O)N2[C@@H](c3ccc(C(C)(C)C)cc3)C(C(=O)O)=CC[C@H]2c2ccc(C(C)C)cc2)cc1	83*	2	x	2	11
